For assay [1], the system named is Staphylococcus aureus. Description: Inhibition of MepA in Staphylococcus aureus K2886 assessed as reduction of ethidium bromide MIC at 0.78 to 100 ug/mL. In short, it runs like this: (§1)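 The strains are norA-deleted S. aureus carrying pALC2073-mepA (K2886) or the empty pALC2073 vector (K2885). Cloned genes are under a xyl/tetO promoter, induced by 0.05 μg/mL tetracycline, which was present in all experiments with these strains. EtBr MICs were determined by CLSI microdilution, with and without test compound.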

Assay [2] has as its system Staphylococcus aureus. Description: Antibacterial activity against Staphylococcus aureus K2378 overexpressing norA assessed as growth inhibition by microdilution method. The class given is functional. In short, it runs like this: (§2)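 Broth microdilution MIC per CLSI guidelines for intrinsic antistaphylococcal activity; highest concentration tested 100 μg/mL. SA-1199 is the norA wild-type parent, SA-1199B overexpresses norA and carries GrlA A116E, and SA-K2378 overexpresses norA from multicopy plasmid pCU1 in the norA-deleted SA-K1902 background.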

Assay [3] has as its target Quinolone resistance protein NorA (Staphylococcus aureus, UniProt P0A0J7). Briefly: Inhibition of NorA in Staphylococcus aureus 1199B harboring grlA A116E mutant assessed as inhibition of ethidium bromide efflux measured for 5 mins by fluorometric analysis. In short, it runs like this:
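Fluorometric EtBr efflux assay in SA-1199B (norA overexpressing, GrlA A116E) over a 5 min time course, compared with no-inhibitor control. Increasing inhibitor concentrations were tested, and IC50 was read by inspection of the dose-response plots. Usually run in duplicate.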

Assay [4] has as its system Staphylococcus aureus. Description: Reduction of ciprofloxacin MIC in norA-deficient Staphylococcus aureus K1902 at 0.78 to 100 ug/mL. Format: functional, organism-based. In short, it runs like this:
(§3)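 Ciprofloxacin MIC determined by CLSI broth microdilution, alone and combined with scalar dilutions of freshly prepared test compound; checkerboard combination format. Strains: ATCC 25923 (wild type), SA-1199 (norA wt), SA-1199B (norA overexpressing, GrlA A116E), SA-K2378 (norA on multicopy pCU1) and SA-K1902 (norA-deleted).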

Assay [5] relates to Staphylococcus aureus. Briefly: Antibacterial activity against Staphylococcus aureus 1199B overexpressing NorA and grlA A116E mutant assessed as growth inhibition by microdilution method. Format: functional. In short, it runs like this: as §2
(In broth dilution the organism is exposed to a series of concentrations in liquid medium.)

Assay [6] has as its target T1, Quinolone resistance protein NorA (Staphylococcus aureus) (UniProt P0A0J7).
T1 sequence (whole entry): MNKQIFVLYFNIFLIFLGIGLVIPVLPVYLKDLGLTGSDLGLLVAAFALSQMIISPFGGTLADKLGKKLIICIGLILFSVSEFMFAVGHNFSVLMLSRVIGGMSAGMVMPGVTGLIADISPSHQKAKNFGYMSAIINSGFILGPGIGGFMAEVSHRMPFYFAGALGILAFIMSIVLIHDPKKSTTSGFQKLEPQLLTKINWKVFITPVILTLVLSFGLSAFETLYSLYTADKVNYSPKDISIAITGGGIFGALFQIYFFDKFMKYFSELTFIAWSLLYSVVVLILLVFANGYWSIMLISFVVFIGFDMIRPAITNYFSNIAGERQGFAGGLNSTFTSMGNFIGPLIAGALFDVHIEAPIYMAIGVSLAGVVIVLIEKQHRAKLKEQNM
Briefly: Inhibition of NorA in Staphylococcus aureus K2378 assessed as reduction of ciprofloxacin MIC at 0.78 to 100 ug/mL relative to control. A digest of the protocol: as §3

The target in assay [7] is T1, Quinolone resistance protein NorA (Staphylococcus aureus). Briefly: Inhibition of NorA in Staphylococcus aureus 1199B harboring grlA A116E mutant assessed as reduction of ciprofloxacin MIC at 3.13 ug/mL relative to control. A digest of the protocol: as §3
The test system of assay [8] is Staphylococcus aureus. Briefly: Antibacterial activity against wild type Staphylococcus aureus ATCC 25923 assessed as growth inhibition by microdilution method. The class given is functional. In short, it runs like this: (§4)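 Broth microdilution MIC determination following CLSI guidelines. Strains: wild-type ATCC 25923 and SA-K1902 (norA−). Intrinsic activity was tested up to a top concentration of 100 μg/mL.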

For assay [9], the target named is T1, Quinolone resistance protein NorA (Staphylococcus aureus). Briefly: Inhibition of NorA in Staphylococcus aureus 1199B harboring grlA A116E mutant assessed as inhibition of ethidium bromide efflux at 50 uM measured for 5 mins by fluorometric analysis relative to control. A digest of the protocol: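 EtBr loss from SA-1199B (norA overexpressing, GrlA A116E) measured fluorometrically with inhibitor at 50 μM, compared with no-inhibitor control. Read-out is mean total efflux over a 5 min time course, expressed as percent reduction in efflux. Usually run in duplicate.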

Assay [10] concerns Staphylococcus aureus. Briefly: Antibacterial activity against Staphylococcus aureus 1199 harboring wild type norA assessed as growth inhibition by microdilution method.
Assay [11] addresses T1, Quinolone resistance protein NorA (Staphylococcus aureus). Description: Inhibition of wild type NorA in Staphylococcus aureus 1199 assessed as reduction of ciprofloxacin MIC at 0.78 to 100 ug/mL. A digest of the protocol:
as §3

The test system of assay [12] is Staphylococcus aureus. Description: Inhibition of MepA in Staphylococcus aureus K2886 assessed as reduction of ethidium bromide MIC at 1.56 ug/mL relative to control. In short, it runs like this:
(§5)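 Ethidium bromide MIC by CLSI microdilution, alone and combined with test compound. Strain SA-K2886 is norA-deleted and carries pALC2073-mepA, with mepA under a xyl/tetO promoter; 0.05 μg/mL tetracycline was included throughout to induce expression.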

The subject of assay [13] is Staphylococcus aureus. Description: Antibacterial activity against norA-deficient Staphylococcus aureus K1902 assessed as growth inhibition by microdilution method. The class given is functional. In short, it runs like this: as §4
Assay [14] has as its target T1, Quinolone resistance protein NorA (Staphylococcus aureus). Description: Inhibition of NorA in Staphylococcus aureus ATCC 25923 assessed as reduction of ciprofloxacin MIC at 0.78 to 100 ug/mL. A digest of the protocol:
as §3

In assay [15] the test system is Staphylococcus aureus. Description: Reduction of ethidium bromide MIC in mepA-deficient Staphylococcus aureus K2885 at 0.78 to 100 ug/mL. The class given is functional, organism-based. A digest of the protocol:
as §1

The target in assay [16] is T1, Quinolone resistance protein NorA (Staphylococcus aureus). Description: Inhibition of NorA in Staphylococcus aureus K2378 assessed as reduction of ciprofloxacin MIC at 0.78 ug/mL relative to control. In short, it runs like this:
as §3

The test system of assay [17] is Staphylococcus aureus. Briefly: Inhibition of MepA in Staphylococcus aureus K2886 assessed as reduction of ethidium bromide MIC at 0.78 ug/mL relative to control. In short, it runs like this:
as §5

Calls of active or inactive are those of the source. No cut-off for these calls is given here.

A word on the inhibition: it is the relative decrease from the control value, in per cent. As a reminder, the MIC is the lowest concentration found to suppress growth. Usually IC50 stands for the concentration at which inhibition is half-maximal.

For `CCCOc1ccc(-c2cc(OCCN3CCNCC3)c3ccccc3n2)cc1`, the inhibition result in assay [1] was “Active”. Also, the MIC was 50 µg/mL in [2]; greater than 200 µM in assay [5]; greater than 100 µg/mL in [8]; greater than 100 µg/mL in [10]; 25 µg/mL in assay [13]. In assay [3], the half-maximal inhibitory concentration (IC50) came out at 8.3 µM. In addition, the result in [4] and in assay [15] was inactive. Moreover, the fold change (FC) is 4 in assay [6], 16 in assay [7] and 16 in assay [12]. Besides, the inhibition in [9] came out at 93.4%. Also, the inhibition entry in [11] and in assay [14] was “inactive” throughout.
On to `CCCOc1ccc(-c2cc(OCCN3CCCCCC3)c3ccccc3n2)cc1`, for which the inhibition result in [1] is “Active”. The MIC in assay [2] was 50 µg/mL; in assay [5], greater than 200 µM; in assay [8], greater than 100 µg/mL; in assay [10] it was greater than 100 µg/mL; in assay [13], 50 µg/mL. Further, in [3], the IC50 is 6.4 µM. Also, the fold change (FC) in assay [16], in assay [6], in assay [7] and in assay [17] was 16 in each case. In addition, the outcome in assay [4] and in [15] was inactive. The inhibition in [9] turned out to be 86%. In addition, the inhibition result in [11] and in [14] was “inactive” in each case.
